# High-throughput results: PubChem, Johns Hopkins Ion Channel Center
# KCNQ1 act = potentiators or activators of KCNQ1 channel, primary screen, cell-based, thallium flux, high-throughput. CHO-K1 KCNQ1, thallium flux FluxOR fluorescence; hits give high values. Potassium voltage-gated channel subfamily KQT member 1 (Homo sapiens), P51787. 0.35% of 310,000 active. B-score at 10 µM;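 active means fluorescence ratio B-score, a plate-corrected score, at least three library SD, with initial intensity B-score within 5 SD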
#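 Material: CHO-K1 cells stably expressing KCNQ1. Medium: assay buffer for compound exposure, DMSO matched across wells. Reagent: K+/Tl+ depolarizing stimulus. Compound dosing: single-concentration screen. Times: 37 °C overnight plating, 90-min dark dye load, 20-min compound pretreatment. Technique: FluxOR Tl+ flux fluorescence.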
# hERG protect = hERG rescue from dofetilide block, primary screen, cell-based, CHO-hERG, FluxOR thallium flux, dofetilide IC70 | 0.51% of 310,000 active | Voltage-gated inwardly rectifying potassium channel KCNH2 (Homo sapiens), Q12809 | activation (rescue from dofetilide block), less the hit threshold, % at 10 µM | dofetilide IC70 present;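 active means activation above the mean of controls blocked by dofetilide plus 5 SD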;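 further: thallium influx through hERG after potassium depolarization seen as dye fluorescence rise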
# KCNK9 block = KCNK9 potassium channel inhibitors, primary screen, HEK293 cells, thallium flux; 1.2% of 310,000 active; FluxOR thallium flux fluorescence; hits give low values; B-score at 10 µM; Potassium channel subfamily K member 9 (Homo sapiens), Q9NPC2;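 active means ratio B-score over 3 SD below the library mean, with starting fluorescence within 5 SD of its mean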;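 further: negative B-score means less thallium flux so channel inhibition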
# KCNQ1 inh = inhibitors of human KCNQ1 channel, primary screen, cell-based, thallium flux, high-throughput; Potassium voltage-gated channel subfamily KQT member 1 (Homo sapiens), P51787; CHO-K1 KCNQ1, FluxOR thallium flux fluorescence; hits give high values; B-score at 10 µM; 1.3% of 310,000 active; AID 2642, 2010;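 active means compounds whose thallium flux B-score, printed positive for inhibition, exceeds three library SD while starting fluorescence stays within three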;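 further: channel opened by potassium depolarization with thallium stimulus after 20 min compound exposure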
# Kir21 inh = inhibitors of mouse Kir2.1 inward-rectifier potassium channel. Inward rectifier potassium channel 2 (Mus musculus), P35561. HEK293-Kir2.1, FluxOR thallium flux fluorescence; hits give low values. B-score at 10 µM. 0.85% of 310,000 active. AID 1672, 2009;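 active means fluorescence ratio B-score at or below minus 3 SD of library scores, with starting-brightness B-score within 2 SD, cut at about -4.2 in these data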;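 further: channel flux triggered by added potassium and thallium sulfate stimulus; B-score of peak minus minimum fluorescence over baseline after thallium stimulus; more negative B-score means stronger Kir2.1 block with less thallium influx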
# KCNK3 block = human KCNK3 channel inhibitors, primary screen, CHO cells, FluxOR thallium flux, B-score; FluxOR fluorescence; hits give low values; B-score at 10 µM; 0.84% of 340,000 active;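 active means B-score under library mean minus 4 SD, starting fluorescence ratio at most library mean plus 5 SD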;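 further: more negative B-score means stronger inhibition of thallium flux through KCNK3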
# Target sequence (O14649 whole entry, looked up): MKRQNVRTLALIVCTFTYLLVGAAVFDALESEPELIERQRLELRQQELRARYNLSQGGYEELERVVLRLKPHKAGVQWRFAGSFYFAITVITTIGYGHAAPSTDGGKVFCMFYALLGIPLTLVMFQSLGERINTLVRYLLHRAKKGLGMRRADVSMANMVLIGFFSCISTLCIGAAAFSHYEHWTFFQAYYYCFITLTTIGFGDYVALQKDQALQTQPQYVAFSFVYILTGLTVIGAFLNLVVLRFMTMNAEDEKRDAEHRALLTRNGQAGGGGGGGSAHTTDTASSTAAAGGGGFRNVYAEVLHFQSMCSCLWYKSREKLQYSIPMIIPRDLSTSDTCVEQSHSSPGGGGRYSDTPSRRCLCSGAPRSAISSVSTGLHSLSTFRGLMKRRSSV
# KCNK9 inh conf = KCNK9 potassium channel inhibitors, confirmation, HEK293 cells, thallium flux, duplicate; shares compounds with KCNK9 block; FluxOR thallium flux fluorescence; inhibition, % at 10 µM; 43% of 4,900 active; AID 492992, 2010;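 active means thallium signal inhibited by more than 5 SD of the compound-free buffer control wells, on both duplicate plates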;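 further: 0% = assay buffer control wells without compound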
# Kir21 sel = mouse Kir2.1 channel inhibition, confirmation, selectivity assay for KCNK9 modulator project, cell-based, HEK293, thallium flux. shares compounds with KCNK9 block. Kir2.1 cells, FluxOR thallium flux fluorescence. inhibition, % at 10 µM. 4% of 4,900 active. AID 492993, 2010;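 active means thallium signal drop more than 5 SD beyond the mean of the no-compound control wells, seen in both duplicate plates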;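 further: signal is fluorescence rise after thallium addition divided by baseline fluorescence; plate controls were assay buffer only for no effect and full block by chlorpromazine control for full effect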
# KCNK9 uninduced = thallium flux in non-induced HEK293 cells, confirmation, counter-screen for KCNK9 inhibitor project, cell-based, second counter screen, non-induced KCNK9-HEK293. shares compounds with KCNK9 block. FluxOR thallium flux. inhibition, % at 10 µM. 40% of 4,900 active. AID 492997, 2010;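 active means thallium signal drop beyond 5 SD of the untreated control mean, on both duplicate plates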;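 further: plate controls were buffer only IC0 wells for no effect and SID17386958 at its maximal inhibitory level for full effect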
# KCNK3 confirm = retest of human KCNK3 channel inhibitors, confirmation, CHO cells, FluxOR thallium flux, triplicate | shares compounds with KCNK3 block | 99% of 2,400 active | AID 651638, 2012 | FluxOR fluorescence; 0% buffer, 100% carvedilol maximal block | ratio percent of control, % at 10 µM;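 active means ratio percent of control, averaged over triplicates, above buffer control mean plus 5 SD, cut at about 64% in these data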;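 further: ratio is the fluorescence rise from min to max over baseline after thallium stimulus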
# KCNK3 uninduced = thallium flux inhibition in non-induced cells, primary screen, counter-screen for KCNK3 inhibitor project, cell-based, non-induced KCNK3 line, FluxOR thallium, triplicate; thallium flux ratio (lower = more inhibition) at 10 µM; shares compounds with KCNK3 block; 40% of 2,400 active; non-induced KCNK3 parental cells; hits give low values;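 active means thallium flux ratio, averaged over three wells, more than 5 SD below the buffer control mean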;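 further: host cells are CHO cells without KCNK3 induction; ratio is peak minus trough fluorescence over baseline then normalized to buffer controls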
# Starred values were filed as active, the others as inactive; i = inactive; / = no result shown. Most compounds without a hit are left out; they make up all but 3.8% or so of the library.
SMILES,KCNQ1 act,hERG protect,KCNK9 block,KCNQ1 inh,Kir21 inh,KCNK3 block,KCNK9 inh conf,Kir21 sel,KCNK9 uninduced,KCNK3 confirm,KCNK3 uninduced
COc1ccc(C2CC(c3cccs3)=NN2C(=O)COC(=O)C2CCCCC2)cc1OC (stereo not given),i,-11,-15*,i,1.9,-9.6*,43%*,i,38%*,103*,i
O=C(Nc1ccccc1)OCCCCOC(=O)Nc1ccccc1,/,/,/,/,/,i,/,/,/,/,/
O=C(CCNC(=O)c1ccc([N+](=O)[O-])cc1)Oc1ccc(F)c(F)c1,/,/,/,/,/,i,/,/,/,/,/
Cc1ccc(-c2cc3ccccc3nc2N2CCOCC2)cc1,i,-11,i,i,-1.1,i,i,i,i,/,/
COc1ccc(CNCCS(=O)(=O)NCc2ccccc2)cc1,/,/,/,/,/,i,/,/,/,/,/
COc1cc(C(=O)Nc2cccc(C)c2C)c(Br)c(OC)c1OC,i,-11,i,i,2.5,i,/,/,/,/,/
O=c1c2ccccc2nc(SCc2ccccc2)n1Cc1ccco1,i,-12,-12*,i,-0.78,-11*,62%*,i,43%*,104*,i
C=C(c1ccc(O)cc1)c1ccc(O)cc1,i,-18,-11*,i,0.59,i,46%*,i,i,/,/
CSc1ccccc1NC(=O)N1CCCC(C(=O)c2ccc3c(c2)OCO3)C1 (stereo not given),i,-11,i,i,-0.74,i,i,i,i,/,/
CC(C)CCNC(=O)[C@H](CSCc1ccccc1)N1Cc2ccccc2C1=O,i,-9,i,i,0.38,i,i,i,i,/,/
Cc1sc2nc(C3CC3)nc(N3CCN(C(=O)c4ccccc4F)CC3)c2c1C,i,-5,-13*,i,0.76,-12*,i,i,28%*,114*,0.14*
CSc1nc(Cl)c(Cc2ccc(OC(C)C)cc2)c(N(C)C)n1,i,-20,-8.4*,i,0.01,-8.8*,i,i,38%*,134*,0.13*
COc1cccc(CN2CCN(Cc3cccc(Oc4ccccc4)c3)CC2)c1OC,i,-10,i,i,-1.5,i,i,i,i,/,/
Cc1ccc(NC(=S)NNc2ccc([N+](=O)[O-])cc2S(=O)(=O)Nc2ccccc2C(=O)O)cc1C,i,-11,i,i,-0.63,i,i,i,i,/,/
Cc1noc(NS(=O)(=O)c2ccc(NC(=O)Nc3ccc(Cl)c(Cl)c3)cc2)c1C,i,-14,i,i,-0.08,i,i,i,i,/,/
Cc1ccc(CSc2nc3ccccc3c(=O)n2Cc2ccco2)cc1,i,-9,-18*,i,0.01,-8.9*,80%*,i,45%*,115*,0.16*
COc1ccccc1NS(=O)(=O)c1ccc2oc(SC(C)C(=O)N3CCNC3=O)nc2c1 (stereo not given),/,/,/,/,/,i,/,/,/,/,/
O=C(NC(c1ccc(Cl)cc1)c1c(O)ccc2ccccc12)c1ccccc1 (stereo not given),/,/,/,/,/,i,/,/,/,/,/
Cc1cc2nc(-c3cccc(NC(=O)c4ccc(Br)o4)c3)oc2cc1C,i,-9,-9.8*,i,0.32,-9.5*,38%*,i,i,121*,0.14*
N#CC(c1cccc(C(F)(F)F)c1)(c1ncc(C(F)(F)F)cc1Cl)N1CCOCC1 (stereo not given),i,-13,i,i,0.72,i,/,/,/,/,/
Cc1cccc(Nc2nc(C)nc3c2oc2ccccc23)c1,i,-11,-8.8*,i,-1.5,-9*,30%*,i,26%*,116*,i
COc1cccc(-c2nn(-c3ccccc3)cc2/C=C\C(=O)c2cccs2)c1,i,-7,-9.5*,i,0.05,-12*,39%*,i,30%*,89*,i
O=C(Nc1ncc([N+](=O)[O-])s1)c1ccc2c(c1)OCO2,i,-6,i,i,0.54,i,/,/,/,/,/
COc1ccccc1CN1CCN(S(=O)(=O)c2ccccc2)CC1,i,2,i,i,-0.36,i,i,i,i,/,/
O=C(/C=C/c1ccc(Cl)cc1Cl)c1nc2ccccc2[nH]1,i,-13,i,i,0.85,i,/,/,/,/,/
CCCCOc1ccc2c(C)cc(=O)oc2c1OCCCC,i,-12,-25*,7*,0.71,-9.4*,76%*,i,36%*,119*,0.14*
CCn1c(C(=O)N2CCC(C(=O)NCCCSC3CCCCC3)CC2)cc2sccc21,i,-21,i,i,-0.15,-9.3*,i,i,i,92*,i
O=C(NCCOc1ccccc1)C1CCC(=O)N(CCCN2CCOCC2)C1 (stereo not given),i,-6,i,i,1.5,i,/,/,/,/,/
CCOC(=O)C(C)Sc1cc(CS(=O)(=O)c2ccccc2)nc(-c2ccccc2)n1 (stereo not given),i,-8,-10*,i,-0.01,-8.8*,58%*,i,28%*,125*,i
CCOC(=O)c1cc(-c2ccc(Cl)cc2)nc2c1c(C)nn2CCC#N,i,-3,-13*,i,-1.1,-9.3*,52%*,i,32%*,125*,0.13*
